# In article PMC6551323 (Acta biomaterialia, 2018):
# Format: in vitro ADME, bovine
# Conditions: healthy explants; 24 h absorption, 7-day desorption in 10x PBS
# In short: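 After 24 h uptake of 30 µM 5-FAM-labelled peptide at 37 °C, bovine cartilage disks were desorbed in 1x or 10x PBS with protease inhibitors for up to 7 days. The bath was changed daily and desorbed peptide was read by plate reader. % retention is moles remaining in tissue after desorption divided by moles taken up at 24 h. Mean ± SD, n=6–8 explants, ≥4 animals.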
substance,measurement,value
(ARRRAARA)4 [CPC +16],% CPC desorbed in 10x PBS over 7 days,about 40%
